Experimental data published in article PMC8154207 (JACS Au, 2021).
Where “and” joins values, the source holds several entries; their conditions need not be identical. Identical values can stand only once. Like-named read-outs stand apart in the source and are kept apart here.

Tests used:
[1] = tested on: A549 cells; test: SRB cytotoxicity assay, 2D monolayer; assay type: cell-based, human; details: read-out: EC50 A549
Outline: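 Cells were seeded in 96-well plates (A549 5000, A375 7000, MCF7 8000, MRC5 6000 cells/well) in OptiMEM with 2.4% FCS, then held 24 h at 37 °C, 7.0% CO2. Six concentrations were added in triplicate for 72 h. Plates were fixed with cold 10% TCA (4 °C, ≥4 h), stained with 0.6% SRB (30 min) and solubilized in 10 mM Tris; absorbance read at 510 nm. EC50 was taken versus untreated wells; three independent experiments, 95% CI.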

[2] = target: Kv11.1 (hERG) potassium channel (Homo sapiens, UniProt Q12809); test: [3H]dofetilide displacement assay on HEK293 Kv11.1 cell membranes; assay type: binding; details: tested concentration 10 μM
Outline: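 HEK293 Kv11.1 membranes (30 μg protein) were loaded with 2 nM [3H]dofetilide at 15 °C for 90 min. Dissociation was started with 10 μM unlabeled dofetilide, without or with 10 μM test compound, for 10 min. Samples were filtered through GF/B, washed twice with ice-cold buffer and counted by scintillation. Binding (%) = 100% − [3H]dofetilide binding remaining.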

[3] = tested on: A549 cells; test: Mitochondrial membrane potential, TRME staining, flow cytometry; assay type: cell-based, human; details: 20 μM, 24 h (CCCP 20 μM, 1 h), FACS
Outline: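 A549 cells were seeded at 1 × 10^5 per well, grown 24 h under normoxia, then exposed to compound for 24 h. After a PBS wash, cells were stained with TRME at 150 nM for 30 min; the positive control got CCCP before staining. Harvested cells were analysed by flow cytometry, excitation 488 and emission 575.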

Kv11.1 (hERG) potassium channel, sequence (Q12809 whole entry): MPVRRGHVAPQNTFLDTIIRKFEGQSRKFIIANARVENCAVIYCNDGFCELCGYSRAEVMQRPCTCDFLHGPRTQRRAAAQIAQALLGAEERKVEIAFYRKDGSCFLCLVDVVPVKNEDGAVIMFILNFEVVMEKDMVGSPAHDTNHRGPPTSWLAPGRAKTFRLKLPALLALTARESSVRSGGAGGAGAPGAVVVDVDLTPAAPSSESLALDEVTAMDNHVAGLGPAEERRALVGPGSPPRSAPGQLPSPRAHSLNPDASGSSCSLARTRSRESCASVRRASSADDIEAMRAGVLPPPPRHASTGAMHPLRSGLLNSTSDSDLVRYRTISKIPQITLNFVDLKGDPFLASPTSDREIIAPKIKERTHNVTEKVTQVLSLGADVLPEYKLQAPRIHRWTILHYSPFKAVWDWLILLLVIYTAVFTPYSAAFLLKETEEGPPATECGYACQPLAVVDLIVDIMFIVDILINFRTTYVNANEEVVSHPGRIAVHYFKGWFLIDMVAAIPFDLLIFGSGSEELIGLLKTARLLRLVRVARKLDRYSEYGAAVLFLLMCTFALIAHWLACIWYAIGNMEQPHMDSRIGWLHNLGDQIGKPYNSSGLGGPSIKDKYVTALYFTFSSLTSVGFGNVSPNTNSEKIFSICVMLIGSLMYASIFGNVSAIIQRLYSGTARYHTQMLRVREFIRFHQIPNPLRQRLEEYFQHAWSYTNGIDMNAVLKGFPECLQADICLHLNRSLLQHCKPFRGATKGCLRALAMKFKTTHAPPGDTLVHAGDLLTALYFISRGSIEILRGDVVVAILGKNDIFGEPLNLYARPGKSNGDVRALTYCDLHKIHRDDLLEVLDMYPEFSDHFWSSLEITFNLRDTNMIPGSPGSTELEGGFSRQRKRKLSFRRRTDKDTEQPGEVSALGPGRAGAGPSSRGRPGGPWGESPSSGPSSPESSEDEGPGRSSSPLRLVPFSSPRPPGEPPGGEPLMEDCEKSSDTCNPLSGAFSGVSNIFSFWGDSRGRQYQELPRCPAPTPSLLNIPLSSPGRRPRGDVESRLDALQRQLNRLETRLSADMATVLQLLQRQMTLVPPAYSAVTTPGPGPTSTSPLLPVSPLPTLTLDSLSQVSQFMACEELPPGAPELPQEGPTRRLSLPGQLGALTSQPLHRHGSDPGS

SMILES | EC50 ([1]; Homo sapiens, A549, 72 h) [µM] | Kv11.1 binding (100% - [3H]dofetilide binding remaining) [2] | [3H]dofetilide binding remaining [2] [%] | EC50 ([1]; 2D monolayer, hypoxic (1% O2)) [µM] | Influence on mitochondrial membrane potential [3]
c1cc(Nc2ccc3ccccc3n2)nc(-c2cccc(Nc3ccc4ccccc4n3)n2)c1 [H2biqbpy2, N6,N6′-di(quinolin-2-yl)-[2,2′-bipyridine]-6,6′-diamine] | 12 | 84% and 84 ± 4% | 16 ± 4 | – | –
N.N.[Cl][Pt][Cl] [cisplatin, reference compound] | – | – | – | 24 | –
N#CC(C#N)=NNc1cccc(Cl)c1 [CCCP, carbonyl cyanide m-chlorophenyl hydrazone, reference compound] | – | – | – | – | dramatically reduced percentage of intact mitochondrial membranes
c1cc(Nc2cc3ccccc3cn2)nc(-c2cccc(Nc3cc4ccccc4cn3)n2)c1 [H2biqbpy1, N6,N6′-di(isoquinolin-3-yl)-[2,2′-bipyridine]-6,6′-diamine] | > 200 | 36% and 36 ± 4% | 64 ± 4 | – | –
